Test [1] addresses T1, Polyunsaturated fatty acid 5-lipoxygenase (Rattus norvegicus, UniProt P12527).
T1 sequence (P12527 whole entry): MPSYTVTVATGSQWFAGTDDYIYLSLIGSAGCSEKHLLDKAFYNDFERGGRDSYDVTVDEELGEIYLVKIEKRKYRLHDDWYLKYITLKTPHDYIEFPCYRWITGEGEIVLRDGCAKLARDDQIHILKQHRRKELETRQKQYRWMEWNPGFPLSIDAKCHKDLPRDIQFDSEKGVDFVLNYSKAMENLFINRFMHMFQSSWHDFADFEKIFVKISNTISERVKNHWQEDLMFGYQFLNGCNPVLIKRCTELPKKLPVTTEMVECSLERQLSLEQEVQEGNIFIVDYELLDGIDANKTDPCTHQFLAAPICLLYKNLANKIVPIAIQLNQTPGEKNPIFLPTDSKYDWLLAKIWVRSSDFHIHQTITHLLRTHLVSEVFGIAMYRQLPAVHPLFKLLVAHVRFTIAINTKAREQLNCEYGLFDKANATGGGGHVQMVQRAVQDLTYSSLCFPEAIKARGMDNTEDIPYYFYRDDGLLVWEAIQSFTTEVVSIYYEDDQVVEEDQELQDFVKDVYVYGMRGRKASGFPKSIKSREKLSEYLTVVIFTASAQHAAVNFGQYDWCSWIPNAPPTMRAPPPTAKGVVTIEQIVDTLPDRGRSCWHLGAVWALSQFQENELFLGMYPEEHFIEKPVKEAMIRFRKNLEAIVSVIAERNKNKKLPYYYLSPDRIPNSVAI
Nature of the test: Evaluated in vitro for its inhibitory activity against 5-lipoxygenase.

For test [2], the species on record is Rattus norvegicus. Nature of the test: Ratio of IC50 against 5-LO to that of CO enzyme. The method in brief: (§1)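 In ionophore-stimulated RBL-1 cells (2×10^6/mL, PBS with 1.0 mM Ca, 10 min compound preincubation at room temperature, 5 μM A23187 for 7 min at 37 °C), supernatant LTB₄ (5-LO) and PGF₂α (CO) were each quantified by RIA over 0.10–10.0 μM. IC50s came from linear regression, and the ratio is the 5-LO IC50 over the CO IC50.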

The next test addresses T2, Cyclooxygenase (Rattus norvegicus, UniProt P35355+Q63921).
T2 sequence (P35355 whole entry): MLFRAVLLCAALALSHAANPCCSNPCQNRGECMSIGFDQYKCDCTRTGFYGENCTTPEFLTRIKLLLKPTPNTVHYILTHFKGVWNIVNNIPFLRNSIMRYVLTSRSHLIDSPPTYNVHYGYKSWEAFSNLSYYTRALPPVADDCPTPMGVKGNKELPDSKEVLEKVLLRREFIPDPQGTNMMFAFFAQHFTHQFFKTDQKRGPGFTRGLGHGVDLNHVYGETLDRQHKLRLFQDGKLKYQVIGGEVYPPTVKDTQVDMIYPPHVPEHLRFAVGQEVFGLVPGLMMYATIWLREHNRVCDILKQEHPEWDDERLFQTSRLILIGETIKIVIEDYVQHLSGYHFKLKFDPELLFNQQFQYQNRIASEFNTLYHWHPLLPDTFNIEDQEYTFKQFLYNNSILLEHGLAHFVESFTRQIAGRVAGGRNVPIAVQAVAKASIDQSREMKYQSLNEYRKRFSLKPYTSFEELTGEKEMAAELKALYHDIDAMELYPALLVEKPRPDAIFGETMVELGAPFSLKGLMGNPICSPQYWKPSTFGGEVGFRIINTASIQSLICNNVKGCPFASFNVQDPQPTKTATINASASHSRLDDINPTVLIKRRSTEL
T2 sequence (Q63921 whole entry): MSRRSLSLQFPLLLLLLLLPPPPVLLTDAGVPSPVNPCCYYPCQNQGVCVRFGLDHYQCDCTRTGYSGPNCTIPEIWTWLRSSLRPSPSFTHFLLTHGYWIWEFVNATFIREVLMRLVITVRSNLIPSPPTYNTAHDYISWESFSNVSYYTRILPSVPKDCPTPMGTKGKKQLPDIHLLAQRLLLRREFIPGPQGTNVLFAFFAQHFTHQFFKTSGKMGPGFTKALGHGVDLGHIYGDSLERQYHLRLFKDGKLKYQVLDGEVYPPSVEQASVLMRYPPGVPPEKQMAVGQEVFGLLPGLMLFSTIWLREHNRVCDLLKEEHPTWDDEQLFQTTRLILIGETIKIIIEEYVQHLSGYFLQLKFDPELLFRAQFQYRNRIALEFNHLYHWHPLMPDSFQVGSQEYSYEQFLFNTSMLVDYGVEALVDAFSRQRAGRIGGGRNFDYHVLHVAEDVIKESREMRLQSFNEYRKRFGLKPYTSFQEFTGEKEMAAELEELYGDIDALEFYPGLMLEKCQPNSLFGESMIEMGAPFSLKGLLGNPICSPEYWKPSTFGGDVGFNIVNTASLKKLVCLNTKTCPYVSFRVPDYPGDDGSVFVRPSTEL
Nature of the test: Evaluated in vitro for its inhibitory activity against Prostaglandin G/H synthase. The format is protein assay.

Test [3] relates to Rattus norvegicus. Briefly: Evaluated for the percent rats with ulcers at the dose of 200 mg/kg (number of animals used per group in the experiment are 10 ). The format is functional. Put shortly: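 Male outbred Wistar rats (100-250 g) fasted 24 h, given compound orally in 0.5% HPMC (2 mL/kg), then denied food and water 6 more h. Killed with CO2; stomachs opened along greater curvature and scored for ulcers. Percent of rats with ulcers per dose; up to 200 mg/kg po, 10 rats per dose.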

For test [4], the system named is Rattus norvegicus. Nature of the test: Evaluated for the antiinflammatory activity by measuring the percentage inhibition of edema in the carrageenan foot-pad edema test at the dose of 30 mg/kg. The format is functional. Put shortly:
(§2)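 Male Wistar rats dosed orally (0.5% HPMC/0.2% Tween 80 or Labrafils, 10 mL/kg) 1 h before subplantar injection of 0.10 mL 1% carrageenan into right hind paw under light anesthesia. Paw volume by mercury plethysmography at challenge and 5 h later; percent inhibition ± SEM versus vehicle group. Doses 10.0 and 30.0 mg/kg po, 7-14 rats per dose.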

Test [5] concerns Rattus norvegicus. Nature of the test: Evaluated for the antiinflammatory activity by measuring the percentage inhibition of edema in the carrageenan foot-pad edema test at the dose of 10 mg/kg. The test is classed as functional. The method in brief: as §2
In test [6] the test system is Rattus norvegicus. Nature of the test: Evaluated for the antiinflammatory activity by measuring the dose (po) which inhibited Mycobacterium induced foot-pad edema in rats. The format is functional.
In test [7] the target is T1, Polyunsaturated fatty acid 5-lipoxygenase. Briefly: Evaluated in vitro for its inhibitory activity against 5-lipoxygenase; N=Inactive, <50% inhibition at 10 uM concentration. The method in brief:
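RBL-1 cells grown in MEM + 12% FBS, washed in PBS pH 7.4, resuspended at 2×10^6 cells/mL in PBS with 1.0 mM calcium. Preincubated 10 min at room temperature with compound in DMSO, then stimulated with A23187 (5 μM) 7 min at 37 °C; stopped on ice. Supernatant LTB4 by radioimmunoassay.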

In test [8] the test system is Rattus norvegicus. Briefly: Compound was evaluated for the antiinflammatory activity by measuring the dose (po) which inhibited Mycobacterium induced foot-pad edema in rats; N=Inactive, <30% inhibition at 10 mg/kg po. The test is classed as functional, organism-based. Set-up: dose 10 mg/kg.
For test [9], the species on record is Rattus norvegicus. Briefly: Ratio of IC50 against 5-LO and COX. Put shortly: as §1
The target of test [10] is T1, Polyunsaturated fatty acid 5-lipoxygenase. Briefly: Inhibitory activity against 5-Lipoxygenase. Put shortly:
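Rat basophilic leukemia RBL-1 cells were grown in suspension in MEM with 12% FBS, washed, and resuspended at 2×10^6 cells/mL in PBS pH 7.4 with 1.0 mM calcium. Compound in DMSO was preincubated 10 min at room temperature, then 5 μM A23187 was added for 7 min at 37 °C. LTB₄ in the supernatant was measured by RIA at 0.10–10.0 μM. IC50 was determined by linear regression.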

Results on 18 compounds are retold here after ChEMBL document CHEMBL1125307, “Novel 1,2,4-oxadiazoles and 1,2,4-thiadiazoles as dual 5-lipoxygenase and cyclooxygenase inhibitors” (J Med Chem, 1992).

Active and inactive are the calls of the source. The rule behind the calls is not given here.

Regarding `CC(C)(C)c1cc(-c2nsc(CN)n2)cc(C(C)(C)C)c1O.Cl`, the IC50 was found to be 2600 nM in [1] and 87 nM on Cyclooxygenase. Moreover, in the test listed under Rattus norvegicus [2], the Ratio was 30.
`CSC(=N)Nc1nc(-c2cc(C(C)(C)C)c(O)c(C(C)(C)C)c2)ns1.Cl` displayed an Activity in the test on Rattus norvegicus [3] of 0%. The compound further showed an inhibition in vivo at 30 mg/kg in the test on Rattus norvegicus [4] of 41.4%. For the same compound, the IC50 in test [1] amounted to 1200 nM; at Cyclooxygenase it was 170 nM. Further, testing at 10 mg/kg in the test on Rattus norvegicus [5] gave an inhibition in vivo of 30.7%. Also, the Ratio in the test listed under Rattus norvegicus [2] was 7.1. In the test on Rattus norvegicus [6], this compound had an ID40 of 7.3 mg/kg.
Regarding `CC(C)(C)c1cc(-c2nc(CN3CCCC3)no2)cc(C(C)(C)C)c1O`, the IC50 result in test [7] is on record as “Inactive”.
Same read-out and setting: the value for `CN(C)Cc1nc(-c2cc(C(C)(C)C)c(O)c(C(C)(C)C)c2)ns1.Cl` was “Inactive”.
Consider `CC(C)(C)c1cc(-c2nc(N)no2)cc(C(C)(C)C)c1O`, for which the inhibition in vivo at 30 mg/kg in the test on Rattus norvegicus [4] stood at 32.9%. For the same compound, the values for the IC50 (in test [1]; against Cyclooxygenase) were 3600 nM and 1900 nM, respectively. This compound displayed an inhibition in vivo at 10 mg/kg in the test with Rattus norvegicus [5] of 43.6%. Further, in the test filed under Rattus norvegicus [2], the Ratio came out at 1.9. Also, the ID40 result in the test with Rattus norvegicus [8] is “inactive”.
In the case of `CC(=N)Nc1nc(-c2cc(C(C)(C)C)c(O)c(C(C)(C)C)c2)ns1.Cl`, in test [7], the 50% inhibitory concentration (IC50) result is “Inactive”.
In the case of `CC(C)(C)c1cc(-c2noc(S)n2)cc(C(C)(C)C)c1O`, in the test filed under Rattus norvegicus [2], the Ratio is 68. At Cyclooxygenase, this compound came in with a half-inhibitory concentration (IC50) of 50 nM.
For `Cc1ccc(S(=O)(=O)c2nc(-c3cc(C(C)(C)C)c(O)c(C(C)(C)C)c3)ns2)cc1`, the half-inhibitory concentration (IC50) entry in test [7] was “Inactive”.
Consider `CN(C)Cc1nc(-c2cc(C(C)(C)C)c(O)c(C(C)(C)C)c2)no1.Cl`, for which the figures for the concentration for half-maximal inhibition (IC50) (in test [1]; on Cyclooxygenase) were 7700 nM and 730 nM, respectively. In addition, the Ratio in the test listed under Rattus norvegicus [2] was found to be 10.5.
For the compound `C/N=C(\N)Nc1nc(-c2cc(C(C)(C)C)c(O)c(C(C)(C)C)c2)ns1.Cl`, the Activity in the test on Rattus norvegicus [3] is recorded as 0%. The inhibition in vivo at 30 mg/kg in the test with Rattus norvegicus [4] was 38.9%. Further, the IC50 came to 370 nM in [1] and 4400 nM against Cyclooxygenase. This compound came in with an inhibition in vivo at 10 mg/kg in the test on Rattus norvegicus [5] of 18%. The Ratio in the test filed under Rattus norvegicus [2] was 0.084. Also, the ID40 with Rattus norvegicus [6] worked out at 6 mg/kg.
In the test with Rattus norvegicus [4], `CC(C)(C)c1cc(-c2noc(N)n2)cc(C(C)(C)C)c1O` gave an inhibition in vivo at 30 mg/kg of 39%. Also, the IC50 is 2500 nM in test [1] and 3000 nM at Cyclooxygenase. In the test on Rattus norvegicus [5], this compound showed an inhibition in vivo at 10 mg/kg of 36%. Besides, the Ratio in the test listed under Rattus norvegicus [2] is 0.83.
Compound `CC(C)(C)c1cc(-c2nc(=S)o[nH]2)cc(C(C)(C)C)c1O` displayed a half-inhibitory concentration (IC50) in [1] of 3400 nM.
Regarding `Cc1nc(-c2cc(C(C)(C)C)c(O)c(C(C)(C)C)c2)no1`, the Ratio in the test filed under Rattus norvegicus [2] was found to be 7.7. At Cyclooxygenase, this compound came in with an IC50 of 300 nM.
Compound `CC(C)(C)c1cc(-c2nsc(N=C(N)N)n2)cc(C(C)(C)C)c1O.Cl` had an Activity in the test on Rattus norvegicus [3] of 0%. In the test on Rattus norvegicus [4], this compound had an inhibition in vivo at 30 mg/kg of 61.3%. For the same compound, the figures for the IC50 (in [1]; on Cyclooxygenase) were 140 nM and 1600 nM, respectively. Further, the inhibition in vivo at 10 mg/kg in the test on Rattus norvegicus [5] was determined as 46.1%. Moreover, in the test filed under Rattus norvegicus [2], the Ratio came to 0.088. In the test with Rattus norvegicus [6], this compound gave an ID40 of 5.1 mg/kg.
With `CC(C)(C)c1cc(-c2noc(O)n2)cc(C(C)(C)C)c1O`, the half-inhibitory concentration (IC50) result was “Inactive” in test [7] and 4700 nM against Cyclooxygenase.
Compound `CC(C)(C)c1cc(-c2noc(N=C(N)N)n2)cc(C(C)(C)C)c1O.CS(=O)(=O)O` registered an Activity in the test with Rattus norvegicus [3] of 0%. Besides, the inhibition in vivo at 30 mg/kg in the test on Rattus norvegicus [4] is 71%. Also, the concentration for half-maximal inhibition (IC50) in [1] came out at 1700 nM; against Cyclooxygenase, 670 nM. The compound further showed an inhibition in vivo at 10 mg/kg with Rattus norvegicus [5] of 51.2%. Also, in the test filed under Rattus norvegicus [2], the Ratio turned out to be 2.5. The same compound had an ID40 in the test with Rattus norvegicus [6] of 3.1 mg/kg.
Turning to `CC(C)(C)c1cc(-c2nsc(N)n2)cc(C(C)(C)C)c1O`, the concentration for half-maximal inhibition (IC50) in test [1] was 330 nM; against Cyclooxygenase it was 2200 nM. Further, the Ratio in the test listed under Rattus norvegicus [2] amounted to 0.15.
For `CC(C)(C)c1cc(-c2nsc(NC#N)n2)cc(C(C)(C)C)c1O.C[N+](C)(C)CC[O-]`, the Ratio in the test listed under Rattus norvegicus [9] amounted to 173. The half-inhibitory concentration (IC50) in [10] came out at 1900 nM; at Cyclooxygenase it was 11 nM.
